Laboratory results published in ChEMBL document CHEMBL3351734 (Bioorg Med Chem Lett, 2014).
Values after ≈ are worked out from the molar mass of the structure shown. Active and inactive are the calls of the source. The rule behind the calls is not given here. Residues, ends and D or L forms follow the SMILES beside them. *: point of attachment. Boc = CC(C)(C)OC(=O)*; NHBn = c1ccc(CN*)cc1

Columns and labels:
[1] = system: Mycobacterium intracellulare; assay: Antimicrobial activity against Mycobacterium intracellulare ATCC 23068 after 70 to 74 hrs by Alamar Blue method; format: functional, organism-based
SK-MEL = assay: Cytotoxicity against human SK-MEL cells after 48 hrs by neutral red assay; format: cell-based
Summary of the method: (§1)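 Cells were exposed to peptides up to a highest tested concentration of 10 μg/mL, using a previously reported cytotoxicity protocol.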

KB = assay: Cytotoxicity against human KB cells after 48 hrs by neutral red assay; format: cell-based; summary of the method: as §1
BT-549 = assay: Cytotoxicity against human BT549 cells after 48 hrs by neutral red assay; format: cell-based; settings: bt-549, 48 h; summary of the method: as §1
[2] = Cytotoxicity against human SKOV3 cells after 48 hrs by neutral red assay; format: cell-based; settings: sk-ov-3, 48 h; summary of the method: as §1
Vero = assay: Cytotoxicity against African green monkey Vero cells after 48 hrs by neutral red assay; format: cell-based; settings: chlorocebus sabaeus; summary of the method: as §1
[3] = Cytotoxicity against pig LLC-PK cells after 48 hrs by neutral red assay; format: cell-based, Sus scrofa; summary of the method: as §1
Staphylococcus aureus [4] = assay: Antibacterial activity against Staphylococcus aureus ATCC 29213 assessed as absence of detectable growth; format: functional
Summary of the method: (§2)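 Antibacterial susceptibility determined by the CLSI (formerly NCCLS) protocol. MIC is the lowest test concentration (μg/mL) allowing no detectable growth. MBC is the lowest test concentration killing 100% of the organism.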

Staphylococcus aureus [5] = assay: Antibacterial activity against Staphylococcus aureus ATCC 29213 assessed as 100% killing; format: functional; summary of the method: as §2
Staphylococcus aureus [6] = assay: Antibacterial activity against methicillin-resistant Staphylococcus aureus ATCC 33591 assessed as 100% killing; format: functional
Summary of the method: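 Testing followed the CLSI (formerly NCCLS) susceptibility protocol. MBC was taken as the lowest test concentration in μg/mL that kills 100% of the organism.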

Cryptococcus neoformans [7] = assay: Antimicrobial activity against Cryptococcus neoformans ATCC 90113 assessed as detectable growth after 70 to 74 hrs by CLSI method; format: functional
Cryptococcus neoformans [8] = assay: Antimicrobial activity against Cryptococcus neoformans ATCC 90113 assessed as complete killing after 70 to 74 hrs by CLSI method; format: functional
Cryptococcus neoformans [9] = assay: Antimicrobial activity against Cryptococcus neoformans ATCC 90113 assessed as growth inhibition after 70 to 74 hrs by CLSI method; format: functional, organism-based
Staphylococcus aureus [10] = assay: Antibacterial activity against methicillin-resistant Staphylococcus aureus ATCC 33591 assessed as absence of detectable growth; format: functional
Summary of the method: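 MIC was determined by the CLSI (formerly NCCLS) protocol. It was taken as the lowest test concentration in μg/mL allowing no detectable growth.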

SMILES: O=C(O)c1cn(C2CC2)c2cc(N3CCNCC3)c(F)cc2c1=O [CIPROFLOXACIN]
- inhibition [1]: inactive

SMILES: CC(C)(C)OC(=O)N[C@@H](Cc1cnc(C23CC4CC(CC(C4)C2)C3)[nH]1)C(=O)N[C@@H](Cc1c[nH]c2ccccc12)C(=O)N[C@@H](Cc1cnc(C23CC4CC(CC(C4)C2)C3)[nH]1)C(=O)NCc1ccccc1
- inhibition [1]: inactive
- Activity (SK-MEL): > 10 µg/mL
- Activity (KB): > 10 µg/mL
- Activity (BT-549): > 10 µg/mL
- Activity [2]: > 10 µg/mL
- Activity (Vero): > 10 µg/mL
- Activity [3]: > 10 µg/mL
- MIC (Staphylococcus aureus [4]): 20 µg/mL (≈ 21.4 µM)
- MBC (Staphylococcus aureus [5]): 20 µg/mL (≈ 21.4 µM)
- MBC (Staphylococcus aureus [6]): 20 µg/mL (≈ 21.4 µM)

SMILES: CC(C)(C)OC(=O)N[C@@H](Cc1cnc(C2CCCC2)[nH]1)C(=O)N[C@@H](Cc1c[nH]c2ccccc12)C(=O)N[C@@H](Cc1cnc(C2CCCC2)[nH]1)C(=O)NCc1ccccc1
- inhibition [1]: inactive
- MIC (Cryptococcus neoformans [7]): inactive
- MFC (Cryptococcus neoformans [8]): inactive
- Activity (SK-MEL): > 10 µg/mL
- Activity (KB): > 10 µg/mL
- Activity (BT-549): > 10 µg/mL
- Activity [2]: > 10 µg/mL
- Activity (Vero): > 10 µg/mL
- Activity [3]: > 10 µg/mL

SMILES: N[C@@H](Cc1cnc[nH]1)C(=O)N[C@@H](Cc1c[nH]c2ccccc12)C(=O)N[C@@H](Cc1cnc[nH]1)C(=O)NCc1ccccc1 (H-His-Trp-His-NHBn)
- inhibition [1]: inactive
- MFC (Cryptococcus neoformans [8]): 10 µg/mL (≈ 17.6 µM)
- Activity (SK-MEL): > 10 µg/mL
- Activity (KB): > 10 µg/mL
- Activity (BT-549): > 10 µg/mL
- Activity [2]: > 10 µg/mL
- Activity (Vero): > 10 µg/mL
- Activity [3]: > 10 µg/mL

SMILES: N[C@@H](Cc1cnc(C2CCCC2)[nH]1)C(=O)N[C@@H](Cc1c[nH]c2ccccc12)C(=O)N[C@@H](Cc1cnc(C2CCCC2)[nH]1)C(=O)NCc1ccccc1
- inhibition [1]: inactive
- IC50 (Cryptococcus neoformans [9]): Not Active
- MIC (Cryptococcus neoformans [7]): inactive
- MFC (Cryptococcus neoformans [8]): inactive
- Activity (SK-MEL): > 10 µg/mL
- Activity (KB): > 10 µg/mL
- Activity (BT-549): > 10 µg/mL
- Activity [2]: > 10 µg/mL
- Activity (Vero): > 10 µg/mL
- Activity [3]: > 10 µg/mL

SMILES: CC(C)(C)OC(=O)N[C@@H](Cc1cnc[nH]1)C(=O)N[C@@H](Cc1c[nH]c2ccccc12)C(=O)N[C@@H](Cc1cnc[nH]1)C(=O)NCc1ccccc1 (Boc-His-Trp-His-NHBn)
- inhibition [1]: inactive
- MFC (Cryptococcus neoformans [8]): 1.25 µg/mL (≈ 1.87 µM)
- Activity (SK-MEL): > 10 µg/mL
- Activity (KB): > 10 µg/mL
- Activity (BT-549): > 10 µg/mL
- Activity [2]: > 10 µg/mL
- Activity (Vero): > 10 µg/mL
- Activity [3]: > 10 µg/mL

SMILES: CC(C)(C)c1ncc(C[C@H](NC(=O)[C@H](Cc2c[nH]c3ccccc23)NC(=O)[C@@H](N)Cc2cnc(C(C)(C)C)[nH]2)C(=O)NCc2ccccc2)[nH]1
- inhibition [1]: inactive
- MFC (Cryptococcus neoformans [8]): 20 µg/mL (≈ 29.4 µM)
- Activity (SK-MEL): > 10 µg/mL
- Activity (KB): > 10 µg/mL
- Activity (BT-549): > 10 µg/mL
- Activity [2]: > 10 µg/mL
- Activity (Vero): > 10 µg/mL
- Activity [3]: > 10 µg/mL

SMILES: N[C@@H](Cc1cnc(C23CC4CC(CC(C4)C2)C3)[nH]1)C(=O)N[C@@H](Cc1c[nH]c2ccccc12)C(=O)N[C@@H](Cc1cnc(C23CC4CC(CC(C4)C2)C3)[nH]1)C(=O)NCc1ccccc1
- inhibition [1]: inactive
- MIC (Cryptococcus neoformans [7]): 0.63 µg/mL (≈ 0.754 µM)
- Activity (SK-MEL): > 10 µg/mL
- Activity (KB): > 10 µg/mL
- Activity (BT-549): > 10 µg/mL
- Activity [2]: > 10 µg/mL
- Activity (Vero): > 10 µg/mL
- Activity [3]: > 10 µg/mL
- MIC (Staphylococcus aureus [4]): 5 µg/mL (≈ 5.98 µM)
- MIC (Staphylococcus aureus [10]): 10 µg/mL (≈ 12 µM)

SMILES: CC(C)(C)OC(=O)N[C@@H](Cc1cnc(C2CCCCC2)[nH]1)C(=O)N[C@@H](Cc1c[nH]c2ccccc12)C(=O)N[C@@H](Cc1cnc(C2CCCCC2)[nH]1)C(=O)NCc1ccccc1
- inhibition [1]: inactive
- IC50 (Cryptococcus neoformans [9]): Not Active
- MIC (Cryptococcus neoformans [7]): inactive
- MFC (Cryptococcus neoformans [8]): inactive
- Activity (SK-MEL): > 10 µg/mL
- Activity (KB): > 10 µg/mL
- Activity (BT-549): > 10 µg/mL
- Activity [2]: > 10 µg/mL
- Activity (Vero): > 10 µg/mL
- Activity [3]: > 10 µg/mL

SMILES: CC(C)(C)OC(=O)N[C@@H](Cc1cnc(C(C)(C)C)[nH]1)C(=O)N[C@@H](Cc1c[nH]c2ccccc12)C(=O)N[C@@H](Cc1cnc(C(C)(C)C)[nH]1)C(=O)NCc1ccccc1
- inhibition [1]: inactive
- IC50 (Cryptococcus neoformans [9]): Not Active
- MIC (Cryptococcus neoformans [7]): inactive
- MFC (Cryptococcus neoformans [8]): inactive
- Activity (SK-MEL): > 10 µg/mL
- Activity (KB): > 10 µg/mL
- Activity (BT-549): > 10 µg/mL
- Activity [2]: > 10 µg/mL
- Activity (Vero): > 10 µg/mL
- Activity [3]: > 10 µg/mL

SMILES: N[C@@H](Cc1cnc(C2CCCCC2)[nH]1)C(=O)N[C@@H](Cc1c[nH]c2ccccc12)C(=O)N[C@@H](Cc1cnc(C2CCCCC2)[nH]1)C(=O)NCc1ccccc1
- inhibition [1]: inactive
- MIC (Cryptococcus neoformans [7]): 1.25 µg/mL (≈ 1.71 µM)
- Activity (SK-MEL): > 10 µg/mL
- Activity (KB): > 10 µg/mL
- Activity (BT-549): > 10 µg/mL
- Activity [2]: > 10 µg/mL
- Activity (Vero): > 10 µg/mL
- Activity [3]: > 10 µg/mL

SMILES: CC(C)c1ncc(C[C@H](NC(=O)OC(C)(C)C)C(=O)N[C@@H](Cc2c[nH]c3ccccc23)C(=O)N[C@@H](Cc2cnc(C(C)C)[nH]2)C(=O)NCc2ccccc2)[nH]1
- inhibition [1]: inactive
- IC50 (Cryptococcus neoformans [9]): Not Active
- MIC (Cryptococcus neoformans [7]): inactive
- MFC (Cryptococcus neoformans [8]): inactive
- Activity (SK-MEL): > 10 µg/mL
- Activity (KB): > 10 µg/mL
- Activity (BT-549): > 10 µg/mL
- Activity [2]: > 10 µg/mL
- Activity (Vero): > 10 µg/mL
- Activity [3]: > 10 µg/mL

SMILES: C[C@@H]1[C@H](O)[C@@H](C)/C=C/C=C/C=C/C=C/C=C/C=C/C=C/[C@H](O[C@@H]2O[C@H](C)[C@@H](O)[C@H](N)[C@@H]2O)C[C@@H]2O[C@](O)(C[C@@H](O)C[C@@H](O)[C@H](O)CC[C@@H](O)C[C@@H](O)CC(=O)O[C@H]1C)C[C@H](O)[C@H]2C(=O)O [AMPHOTERICIN B]
- inhibition [1]: inactive
- MFC (Cryptococcus neoformans [8]): 1.25 µg/mL (≈ 1.35 µM)
- Activity (SK-MEL): > 10 µg/mL
- Activity (KB): > 10 µg/mL
- Activity (BT-549): > 10 µg/mL
- Activity [2]: > 10 µg/mL
- Activity (Vero): > 10 µg/mL
- Activity [3]: > 10 µg/mL

SMILES: CC(C)c1ncc(C[C@H](NC(=O)[C@H](Cc2c[nH]c3ccccc23)NC(=O)[C@@H](N)Cc2cnc(C(C)C)[nH]2)C(=O)NCc2ccccc2)[nH]1
- inhibition [1]: inactive
- MIC (Cryptococcus neoformans [7]): 20 µg/mL (≈ 30.7 µM)
- Activity (SK-MEL): > 10 µg/mL
- Activity (KB): > 10 µg/mL
- Activity (BT-549): > 10 µg/mL
- Activity [2]: > 10 µg/mL
- Activity (Vero): > 10 µg/mL
- Activity [3]: > 10 µg/mL
